This passage reports IC50 results from ChEMBL document CHEMBL1155493, “Synthesis of new cis-fused tetrahydrochromeno[4,3-b]quinolines and their antiproliferative activity studies against MDA-MB-231 and MCF-7 breast cancer cell lines” (Bioorg Med Chem Lett, 2010).

What is called IC50 is the concentration at which inhibition is half-maximal. Read a high IC50 as lower potency.

The test system of one assay is MDA-MB-231. As to the kind of experiment: Antiproliferative activity against human MDA-MB-231 cells by MTT assay. It counts as functional, cell-based. An outline of the steps: (§1)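 MTT read-out following an earlier published protocol; IC50 values reported, with tamoxifen as the reference compound.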
The next assay concerns MCF7. As to the kind of experiment: Antiproliferative activity against human MCF7 cells by MTT assay. It counts as functional, cell-based. The procedure, abridged: as §1
Background: Tetrazolium dyes change colour on reduction, which living cells bring about.

A value given as a limit tells only on which side of the number the result lay.

Turning to `Cc1ccc2c(c1)C(C)(C)[C@H]1COc3ccc4c(=O)c(C)c(C)oc4c3[C@H]1N2`, the IC50 with MDA-MB-231 was more than 100 µM; in the assay with MCF7, 94.3 µM.
As for `Cc1oc2c3c(ccc2c(=O)c1C)OC[C@H]1[C@@H]3Nc2ccccc2C1(C)C`, the IC50 with MDA-MB-231 and in the assay on MCF7 was more than 100 µM throughout.
As to `Cc1oc2c3c(ccc2c(=O)c1-c1ccccc1)OC[C@H]1[C@@H]3Nc2ccccc2C1(C)C`, the IC50 with MDA-MB-231 and with MCF7 was more than 100 µM in each case.
As to `Cc1coc2c3c(ccc2c1=O)OC[C@H]1[C@@H]3Nc2ccccc2C1(C)C`, the IC50 with MDA-MB-231 turned out to be 93.8 µM; in the assay with MCF7, 9.6 µM.
Turning to `Cc1ccc2c(c1)C(C)(C)[C@H]1COc3ccc4c(=O)c(C)coc4c3[C@H]1N2`, the results for the concentration for half-maximal inhibition (IC50) in the assay with MDA-MB-231 and in the assay on MCF7 were more than 100 µM and 10.2 µM, respectively.
With `Cc1coc2c3c(ccc2c1=O)OC[C@H]1[C@@H]3Nc2cc3ccccc3cc2C1(C)C`, the IC50 was 9.4 µM in the assay on MDA-MB-231 and 9 µM in the assay with MCF7.
The like results for `COc1ccc2c(c1)C(C)(C)[C@H]1COc3ccc4c(=O)c(C)c(C)oc4c3[C@H]1N2` were, in that order, more than 100 µM and more than 100 µM.
Consider `Cc1oc2c3c(ccc2c(=O)c1C)OC[C@H]1[C@@H]3Nc2cc3ccccc3cc2C1(C)C`, for which the IC50 in the assay with MDA-MB-231 and in the assay on MCF7 was more than 100 µM throughout.
On to `Cc1ccc2c(c1)C(C)(C)[C@H]1COc3ccc4c(=O)c(-c5ccccc5)c(C)oc4c3[C@H]1N2`, for which the IC50 was more than 100 µM in the assay with MDA-MB-231 and 10 µM with MCF7.
Take `CC/C(=C(\c1ccccc1)c1ccc(OCCN(C)C)cc1)c1ccccc1` [TAMOXIFEN]: the IC50 in the assay on MDA-MB-231 was found to be 0.66 µM; in the assay with MCF7, 1 µM.
